Measurements as given in BindingDB's records for doi:10.1021/jm000452m (Abbott Laboratories, 2001).

Tests used:
[1] = target: T1, Vascular cell adhesion protein 1 (Homo sapiens, UniProt P19320); assay: In vitro potency against TNF alpha induced expression of VCAM-1 on human vascular endothelial cells using CAM ELISA assay
T1 sequence (P19320 whole entry): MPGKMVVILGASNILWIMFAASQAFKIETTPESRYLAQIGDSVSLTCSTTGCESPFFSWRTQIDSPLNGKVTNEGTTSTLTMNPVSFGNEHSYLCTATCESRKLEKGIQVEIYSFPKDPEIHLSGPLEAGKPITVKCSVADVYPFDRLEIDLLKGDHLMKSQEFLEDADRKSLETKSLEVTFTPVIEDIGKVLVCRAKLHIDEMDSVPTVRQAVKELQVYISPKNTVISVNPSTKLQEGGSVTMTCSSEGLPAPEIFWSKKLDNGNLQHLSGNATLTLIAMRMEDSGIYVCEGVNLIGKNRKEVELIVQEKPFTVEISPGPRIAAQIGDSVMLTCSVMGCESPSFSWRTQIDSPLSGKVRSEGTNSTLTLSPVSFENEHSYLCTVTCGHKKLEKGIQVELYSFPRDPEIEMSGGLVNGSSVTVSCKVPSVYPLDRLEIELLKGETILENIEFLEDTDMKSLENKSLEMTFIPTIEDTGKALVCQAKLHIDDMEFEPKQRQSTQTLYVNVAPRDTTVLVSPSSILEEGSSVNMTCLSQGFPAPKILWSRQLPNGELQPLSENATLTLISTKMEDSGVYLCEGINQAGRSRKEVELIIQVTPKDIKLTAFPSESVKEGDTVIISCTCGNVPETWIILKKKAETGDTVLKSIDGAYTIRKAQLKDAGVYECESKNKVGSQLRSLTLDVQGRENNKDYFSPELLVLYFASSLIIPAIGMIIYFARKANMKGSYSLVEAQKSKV
Procedure, shortened: (§1)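 Surface E-selectin, ICAM-1 or VCAM-1 was detected with mouse monoclonal primary antibody (overnight, 4 °C), then HRP anti-mouse IgG and OPD, with absorbance read at 490 nm. IC50 from triplicates; SEM across repeat triplicate runs.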

[2] = In vitro potency against TNF alpha induced expression of Selectin E on human vascular endothelial cells using CAM ELISA assay
[3] = In vitro potency against TNF alpha induced expression of intercellular adhesion molecule-1 on human vascular endothelial cells using CAM ELISA assay
E-selectin = target: T2, E-selectin (Homo sapiens, UniProt P16581); assay: In vitro potency against TNF alpha induced expression of Selectin E on human vascular endothelial cells using CAM ELISA assay; procedure, shortened: as §1
T2 sequence (P16581 whole entry): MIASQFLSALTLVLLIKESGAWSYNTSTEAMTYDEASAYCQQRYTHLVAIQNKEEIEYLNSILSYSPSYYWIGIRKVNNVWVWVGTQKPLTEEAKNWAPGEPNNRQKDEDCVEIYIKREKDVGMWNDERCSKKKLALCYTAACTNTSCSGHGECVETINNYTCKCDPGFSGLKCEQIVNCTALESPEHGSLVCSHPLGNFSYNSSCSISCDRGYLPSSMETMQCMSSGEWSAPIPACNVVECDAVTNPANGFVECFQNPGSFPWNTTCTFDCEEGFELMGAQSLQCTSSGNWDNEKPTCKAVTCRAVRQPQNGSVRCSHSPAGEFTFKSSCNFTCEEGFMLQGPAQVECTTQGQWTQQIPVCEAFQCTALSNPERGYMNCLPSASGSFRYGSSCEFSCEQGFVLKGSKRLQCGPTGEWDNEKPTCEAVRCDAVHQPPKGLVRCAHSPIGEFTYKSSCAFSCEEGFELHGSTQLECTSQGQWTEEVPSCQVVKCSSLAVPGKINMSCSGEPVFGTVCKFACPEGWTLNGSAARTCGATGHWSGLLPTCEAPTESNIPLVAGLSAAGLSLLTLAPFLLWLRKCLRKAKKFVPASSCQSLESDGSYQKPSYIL

[4] = target: Intercellular adhesion molecule 1 (Homo sapiens, UniProt P05362); assay: In vitro potency against TNF alpha induced expression of intercellular adhesion molecule-1 on human vascular endothelial cells using CAM ELISA assay; procedure, shortened: as §1
Intercellular adhesion molecule 1, sequence (P05362 whole entry): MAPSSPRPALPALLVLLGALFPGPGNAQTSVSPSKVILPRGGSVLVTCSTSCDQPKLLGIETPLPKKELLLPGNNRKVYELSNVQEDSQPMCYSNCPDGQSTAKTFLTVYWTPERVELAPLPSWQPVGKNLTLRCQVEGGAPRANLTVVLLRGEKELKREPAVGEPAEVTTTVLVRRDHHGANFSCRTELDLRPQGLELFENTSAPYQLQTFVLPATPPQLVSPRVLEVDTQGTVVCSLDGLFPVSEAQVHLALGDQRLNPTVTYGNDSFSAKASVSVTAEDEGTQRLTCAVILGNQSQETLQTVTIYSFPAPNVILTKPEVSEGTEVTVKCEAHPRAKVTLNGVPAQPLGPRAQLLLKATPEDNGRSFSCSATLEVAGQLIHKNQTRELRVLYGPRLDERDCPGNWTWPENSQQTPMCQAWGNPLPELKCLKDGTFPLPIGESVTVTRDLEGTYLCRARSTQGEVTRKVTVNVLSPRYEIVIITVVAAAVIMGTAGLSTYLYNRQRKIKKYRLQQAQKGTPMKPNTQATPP

Row | IC50 [1] [nM] | IC50 [2] [nM] | IC50 [3] [nM] | IC50 (E-selectin) [nM] | IC50 [4] [nM] | SMILES
1 | 17000 | 95000 | 99000 | – | – | CCc1cc2c(SCc3ccccc3)ncnc2s1 [4-Benzylsulfanyl-6-ethyl-thieno[2,3-d]pyrimidine]
2 | > 1000 | – | – | – | – | Cc1ccc(Sc2cncc3sc(C(N)=O)cc23)cc1 [4-p-Tolylsulfanyl-thieno[2,3-c]pyridine-2-carboxylic acid amide]
3 | > 4000 | – | – | 1500 | 1900 | Cc1ccc(Sc2cncc3sc(CN=O)cc23)cc1 [4-p-Tolylsulfanyl-thieno[2,3-c]pyridine-2-carbaldehyde oxime]
4 | > 4000 | > 4000 | > 4000 | – | – | Cc1ccc(Sc2cncc3sc(C(=O)NCCCN4CCOCC4)cc23)cc1 [4-p-Tolylsulfanyl-thieno[2,3-c]pyridine-2-carboxylic acid (3-morpholin-4-yl-propyl)-amide]
5 | > 4000 | > 4000 | > 4000 | – | – | Cc1ccc(Sc2cncc3sc(/C=N/OCC(=O)O)cc23)cc1 [(4-p-Tolylsulfanyl-thieno[2,3-c]pyridin-2-ylmethyleneaminooxy)-acetic acid]
6 | 15000 | 16000 | 39000 | – | – | Cc1ccc(Sc2ccnc3sc(C(N)=O)cc23)cc1 [4-p-Tolylsulfanyl-thieno[2,3-b]pyridine-2-carboxylic acid amide]
7 | > 4000 | 45 | 140 | – | – | Cc1cccc(Sc2cncc3sc(C(N)=O)cc23)c1 [4-m-Tolylsulfanyl-thieno[2,3-c]pyridine-2-carboxylic acid amide]
8 | 3500 | 4000 | 5000 | – | – | CCc1cc2c(Sc3nnc(C)s3)ncnc2s1 [6-Ethyl-4-(5-methyl-[1,3,4]thiadiazol-2-ylsulfanyl)-thieno[2,3-d]pyrimidine]
9 | > 1000 | 600 | 570 | – | – | Cc1occc1Sc1cncc2sc(C(N)=O)cc12 [4-(2-Methyl-furan-3-ylsulfanyl)-thieno[2,3-c]pyridine-2-carboxylic acid amide]
10 | 59000 | 49000 | 56000 | – | – | CCc1cc2c(NCc3ccccc3)ncnc2s1 [Benzyl-(6-ethyl-thieno[2,3-d]pyrimidin-4-yl)-amine]
11 | > 100 | 44 | 39 | – | – | NC(=O)c1cc2c(Sc3ccc(C(F)(F)F)cc3)cncc2s1 [4-(4-Trifluoromethyl-phenylsulfanyl)-thieno[2,3-c]pyridine-2-carboxylic acid amide]
12 | > 1000 | 13 | 8 | – | – | Cc1ccc(Sc2cncc3sc(C(N)=O)cc23)cc1C [4-(3,4-Dimethyl-phenylsulfanyl)-thieno[2,3-c]pyridine-2-carboxylic acid amide]
13 | > 1000 | 100 | 37 | – | – | NC(=O)c1cc2c(Sc3ccc(Cl)c(Cl)c3)cncc2s1 [4-(3,4-Dichloro-phenylsulfanyl)-thieno[2,3-c]pyridine-2-carboxylic acid amide]
14 | > 1000 | – | – | 55 | 85 | Cc1ccc(Sc2cncc3sc(C(C)N=O)cc23)cc1 (centres undefined) [1-(4-p-Tolylsulfanyl-thieno[2,3-c]pyridin-2-yl)-ethanone oxime]
15 | 770 | 43 | 54 | – | – | Cc1ccc(Sc2cncc3sc(C(N)=O)cc23)c(C)c1 [4-(2,4-Dimethyl-phenylsulfanyl)-thieno[2,3-c]pyridine-2-carboxylic acid amide]
16 | > 100000 | > 100000 | > 100000 | – | – | CCc1cc2c(=O)[nH]cnc2s1 [MLS000029626]
17 | 18000 | 27000 | > 100000 | – | – | CCc1cc2c(Cl)ncnc2s1 [4-Chloro-6-ethyl-thieno[2,3-d]pyrimidine]
18 | 46000 | 32 | 32 | – | – | Cc1ccc(Sc2cncc3sc(C(=O)NN)cc23)cc1 [4-p-Tolylsulfanyl-thieno[2,3-c]pyridine-2-carboxylic acid hydrazide]
19 | 2500 | 3000 | 6300 | – | – | CCc1cc2c(Sc3nnc(N)s3)ncnc2s1 [GNF-Pf-1931]
20 | 2100 | 1700 | 1800 | – | – | Cc1ccc(Sc2cncc3sccc23)cc1 [4-p-Tolylsulfanyl-thieno[2,3-c]pyridine]
21 | 19000 | 150 | 160 | – | – | Cc1ccc(Sc2cncc3sc(C(N)=S)cc23)cc1 [4-p-Tolylsulfanyl-thieno[2,3-c]pyridine-2-carbothioic acid amide]
22 | 65000 | 660 | 2300 | – | – | NC(=O)c1cc2c(Sc3ccccn3)cncc2s1 [4-(Pyridin-2-ylsulfanyl)-thieno[2,3-c]pyridine-2-carboxylic acid amide]
